Only some compounds are listed: those with a hit (about 2% of all), similar ones and a draw of the others.
NR2E3 ag-1: human photoreceptor-specific nuclear receptor agonism. Q9Y5X4. CHO-S Gal4-NCOR/VP16-NR2E3 two-hybrid, luciferase. inhibition of corepressor binding, % at 3.98 µM. 360,000 tested, 0.35% active. AID 602229;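 active means inhibition above the mean of all tested compounds plus 3 SD, cut at about 70% in these data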;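 further: 0% = DMSO with NR2E3 transfected cells and 100% = cells lacking NR2E3 construct; higher means lower luciferase signal from less NR2E3 corepressor binding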
Target sequence (Q9Y5X4 whole entry, looked up, the tested form may be a part): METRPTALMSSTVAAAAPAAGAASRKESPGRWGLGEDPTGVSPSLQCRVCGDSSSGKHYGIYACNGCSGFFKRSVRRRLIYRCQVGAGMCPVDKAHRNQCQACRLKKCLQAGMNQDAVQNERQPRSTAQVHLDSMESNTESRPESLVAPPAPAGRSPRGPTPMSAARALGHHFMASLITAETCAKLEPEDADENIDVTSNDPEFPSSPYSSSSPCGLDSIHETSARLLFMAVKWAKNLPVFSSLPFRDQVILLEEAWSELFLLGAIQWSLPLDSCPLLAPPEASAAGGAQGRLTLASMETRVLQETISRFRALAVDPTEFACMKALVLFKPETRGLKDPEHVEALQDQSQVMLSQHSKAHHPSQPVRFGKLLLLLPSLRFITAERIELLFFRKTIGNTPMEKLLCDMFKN
GAA850 FXN act: frataxin GAA850 promoter activation; HEK293 lucGAA850 FXN promoter luciferase reporter, 24 h; percent of 10 µM SAHA response; activation, % at 6 µM; 360,000 tested, 0.56% active; AID 540364;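 active means activation above the average of all compounds screened plus 3 SD, cutoff fixed separately per campaign, cut at about 7.5% in these data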;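 further: 0% = DMSO wells and 100% = 10 µM SAHA wells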
T cell HTS: T cell immune modulators affecting CD8 T cell-vesicle binding; 2C CD8+ T cell-vesicle binding, flow cytometry; active compounds read low; response (vesicle binding), % at 7 µM; 330,000 tested, 0.068% active; AID 2052;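 active means response, share of CD8 T cells binding vesicles, and their 90th percentile fluorescence all below set limits, cut at about 80% in these data, passing the limit was not always enough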;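 further: values below 100% mean blocked vesicle binding to the CD8+ T cells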
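Material: 2C TCR transgenic mouse naive CD8+ T cells, MACS-purified. Also added: QL9-charged Drosophila Ld/ICAM-1/B7-1 vesicles. Timing: binding 1.5 h at 37 °C. Measured by: high-throughput flow cytometry with anti-B7-1 and anti-CD8 staining. Read-out: percent CD8+ FL2 mean versus row control. Controls: Unloaded micro-vesicles (low), QL9 vesicles with 0.7% DMSO (high).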
Myeloid diff 2: myeloid differentiation induction | calls only at 10 µM | 360,000 tested, 1% active | AID 624256 | ER-HoxA9 myeloid progenitors, lysozyme-GFP differentiation, flow cytometry;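 active means normalized GFP-positive differentiation at or above the plate's own cutoff, the solvent-only control mean plus 3 SD; inconclusive means no clear call, values can overlap the other calls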;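 further: cells exposed to compound for four days before flow analysis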
NR2E3 ag-2: activates human photoreceptor nuclear receptor NR2E3; Q9Y5X4; GST-NR2E3/biotin-RetCOR TR-FRET, 1536-well; inhibition of corepressor binding, % at 4.78 µM; 320,000 tested, 0.12% active; AID 2300;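 active means percent inhibition above the cutoff of mean plus 3 SD of all tested compounds, set per screening campaign, cut at about 20% in these data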;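 further: 0% = DMSO wells and 100% = biotin wells as full block of FRET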
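Test system: GST-NR2E3 and biotin-RetCOR proteins | Quantity: 1.35 nM GST-tagged NR2E3 final | Medium: Tris pH 7.5 | Also added: 7 nM biotin-RetCOR | Dosing: Compound at 4.8 µM, single dose | Timing: 5 h at 4 °C | Detection: Time-resolved FRET | Read-out basis: Percent inhibition | Benchmarks: Biotin wells as high control, 0.6% DMSO wells as low control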
NR2E3 ag conf: NR2E3 agonism confirmed in two-hybrid assay. shares compounds with NR2E3 ag-1. CHO-S mammalian two-hybrid NR2E3-NCOR, luciferase luminescence. inhibition, % at 3.98 µM. 2,300 tested, 51% active;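 active means average inhibition above a cutoff equal to the mean inhibition of all tested compounds plus one SD, cut at about 70% in these data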;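 further: 0% = DMSO in NR2E3 cells and 100% = DMSO in cells lacking NR2E3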
GAL4-VP16 luc: reduces GAL4-VP16 reporter signal in NR2E3 counterscreen; shares compounds with NR2E3 ag-1; CHO-S GAL4-VP16 luciferase reporter, luminescence; inhibition, % at 3.98 µM; 2,300 tested, 29% active;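 active means mean inhibition above a cutoff equal to the average over all tested compounds plus one standard deviation, cut at about 70% in these data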;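 further: luciferase from a UAS reporter driven by GAL4-VP16 transactivation; 0% = DMSO with VP16-transfected cells and 100% = DMSO with cells lacking VP16; higher means less reporter light so more repression of VP16 activity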
An asterisk follows results filed as active; i = inactive; ? = inconclusive; nt = no result shown.

SMILES	NR2E3 ag-1	GAA850 FXN act	T cell HTS	Myeloid diff 2	NR2E3 ag-2	NR2E3 ag conf	GAL4-VP16 luc
COc1ccc(C(CCNC(C)c2ccccc2)C(C)C)cc1 (configuration not stated)	5	-4	318	i	1	nt	nt
CCOc1ccc(S(=O)(=O)n2cnc3cc(C)c(C)cc32)cc1	66	-4	388	i	1	83*	76*
CCOC(=O)[C@]12CCC=C1N(Cc1cccc3ccccc13)C(=O)[C@H](CC(=O)N1CCN(C(=O)C3CC3)CC1)C2	-11	nt	nt	i	nt	nt	nt
Cc1ccc(C)c(NC(=S)NCC(c2ccccc2)N(C)C)c1 (configuration not stated)	58	0	215	i	-2	-14	-1
CCN(CC)S(=O)(=O)c1ccc(Oc2ccccc2)c(N)c1	18	1	358	i	-5	nt	nt
CCOc1c(Br)cc(CNc2ccc3c(c2)OCCO3)cc1OC	66	-14	414	?	2	18	-5
O=C(Nc1cccc(Cl)c1)c1cc(N=Nc2ccc([N+](=O)[O-])cc2Cl)ccc1O	71*	1	240	i	2	100*	92*
Cc1ccc(NC(=S)/C(C#N)=C2/Nc3ccccc3S2)cc1	93*	-2	nt	i	nt	99*	54
Cc1cccc(C(=O)OCC(=O)c2c(N)n(CC(C)C)c(=O)n(C)c2=O)c1[N+](=O)[O-]	50	1	631	i	0	40	45
CCCN(C)C1CN(Cc2cn(Cc3ccccc3)nn2)S(=O)(=O)C1 (configuration not stated)	22	nt	nt	i	nt	nt	nt
O=C1COc2ccc(-c3csc(=Nc4ccc(OC(F)F)cc4)n3CC3CCCO3)cc2N1 (configuration not stated)	11	1	460	i	0	nt	nt
C/C(=N\NC(=S)NCCc1ccccc1)c1ccc(Cl)cc1	54	1	210	i	-2	20	-25
Cc1ccc([C@H]2C[C@H](n3cc(C4CC4)nn3)[C@@H](O)CN2C(=O)c2cccs2)cc1	-6	-2	nt	i	nt	nt	nt
Cc1ccc(S(=O)(=O)NC(=O)C2(C)CCN2C(=O)c2ccccc2CCc2ccccc2)nc1 (configuration not stated)	-13	-2	nt	i	nt	nt	nt
CC(=O)c1ccc(OCC(=O)NC(=O)NC2CCCCC2)cc1	61	-1	i	i	1	22	55
CCc1nn(CC(=O)NCc2cccnc2)c(=O)c2cc3occc3n12	-4	0	272	i	-3	nt	nt
CC(=O)Nc1ccc(C(=O)Nc2cccc(S(=O)(=O)N(C)c3ccccc3)c2)cc1	3	0	328	i	3	nt	nt
c1ccc(CNc2ncnc3sccc23)cc1	91*	-1	425	i	-3	80*	53
CC=CCn1c(SCc2ccccc2)nc2c1c(=O)[nH]c(=O)n2C	9	2	nt	i	nt	nt	nt
CCOC(=O)C(C)Sc1nc(-c2ccccn2)ncc1OC (configuration not stated)	44	0	243	i	-4	nt	nt
CC(=NNC(=S)N1CCN(C2CCCCCC2)CC1)c1ccccn1	78*	-7	nt	nt	nt	19	-7
CCc1nc2ccc(C(=O)N(CC)CCN(C)C)cn2c1N(C)C(=O)c1cccc(OC)c1	-28	-1	nt	i	nt	nt	nt
Cc1ccc(N2CC(C(=O)Nc3cccc(S(=O)(=O)N4CCOCC4)c3)CC2=O)cc1 (configuration not stated)	11	-3	nt	i	nt	nt	nt
C=CCN(C(=O)CCC(=O)Nc1cc(C)on1)C(C(=O)NC(C)(C)C)c1ccc(OC)cc1 (configuration not stated)	-14	0	241	i	1	nt	nt
Cc1ccc(NC(=O)COC(=O)Cn2nc(C)c([N+](=O)[O-])c2C)c([N+](=O)[O-])c1	6	0	150	i	3	nt	nt
SMILES	NR2E3 ag-1	GAA850 FXN act	T cell HTS	Myeloid diff 2	NR2E3 ag-2	NR2E3 ag conf	GAL4-VP16 luc
N#Cc1c(NCc2ccccc2)ccnc1NCc1cccnc1	66	-4	361	i	1	57	56
CCC(C)c1ccccc1N1CC(C(=O)Nc2cc(S(=O)(=O)N3CCOCC3)ccc2OC)CC1=O (configuration not stated)	-17	3	334	i	2	nt	nt
CC(=O)OCCN1c2ccccc2Sc2cnccc21	10	-3	nt	i	nt	nt	nt
CCC(C)c1ccc(C(C)NC(=S)NC2CCCCC2)cc1 (configuration not stated)	85*	-3	0	?	-1	57	48
COc1ccc(S(=O)(=O)N2CCCC2)cc1C(=O)N1CCCCC1	5	3	203	i	7	nt	nt
CC(=NNC(=S)N1CC2CCC(CC2)C1)c1ccccn1	87*	-7	nt	nt	nt	-37	-9
CCOC(=O)c1cnc(-n2nc(C)cc2C)nc1NCCc1ccccc1	86*	0	241	i	3	12	-7
CC1CCCCN1S(=O)(=O)c1ccc(N(C(=O)c2cnccn2)C(C(=O)NC2CCCCC2)c2cccs2)cc1 (configuration not stated)	58	3	238	i	-2	53	-4
CCCc1ccc(S(=O)(=O)N2CCN(C(C)C(=O)NCc3ccc(OC)cc3)CC2)cc1 (configuration not stated)	49	-2	533	i	1	27	32
CCC(C)[C@H](NC(=O)NCc1cccnc1)C(=O)OC (some centres not stated)	-3	0	577	i	-3	nt	nt
O=C(c1cc(COc2cccc(C(F)(F)F)c2)on1)N1CCCC1	-63	2	nt	i	nt	nt	nt
CC(C)Cn1c(N)c(C(=O)COC(=O)CC23CC4CC(CC(C4)C2)C3)c(=O)n(C)c1=O	94*	-3	359	i	3	93*	76*
CN1CCc2c(sc(NC(=O)c3ccc(S(=O)(=O)N4CCCC4)cc3)c2C(N)=O)C1	-2	3	205	i	-2	nt	nt
C[C@H]1[C@H](c2ccccc2)C[C@@H](C(=O)O)C1(C)C	14	2	220	i	1	nt	nt
CCN1/C(=C/c2ccc3cc(C)ccc3[n+]2CC)Sc2ccccc21	91*	-9	i	?	-25	99*	89*
Cc1cccc(N2CCN(C(=O)c3[nH]c(C(F)(F)F)nc3-c3ccccc3)CC2)c1C	33	nt	nt	?	nt	nt	nt
Cc1cccc(NC(=O)CNC(=O)[C@H]2O[C@@H](n3ccc(=O)[nH]c3=O)[C@H](O)[C@@H]2O)c1C	-7	nt	nt	i	nt	nt	nt
CCOC(=O)C1=C(c2ccccc2)NC(=O)NC1c1ccc(OC)c(OC)c1 (configuration not stated)	5	0	415	i	-3	nt	nt
